# Results as given in PubChem BioAssay.
# The source made the active and inactive calls.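 The calls were made as follows, unless noted: active = viability at or below 30% in both replicate assays; inconclusive = viability at or below 30% in just one of the two assays; inactive = the rest.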
# Experiments:
# [1] = reducers of endogenous Her2 protein level, primary screen, SKBR3 breast tumor cells, AlphaScreen, ATP viability (AID 461;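 active = Her2 level under about 52% in both replicate screens, with viability over 70% of control, limit read from the data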;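 as to Her2 level: lower value means less Her2 protein in the cells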;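 as to viability: percent of carrier control wells set as 100% viability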); conditions: 18-24 h, measured here: SKBR3 viability, ATP luminescence, at 10 µM
# [2] = target: Receptor tyrosine-protein kinase erbB-2 (Homo sapiens) (UniProt P04626); assay: as above; conditions: 18-24 h, at 10 µM, stronger effect = lower value
# [3] = SK-BR-3 cell growth inhibitors, pilot screen, 24 h, human (AID 572;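 active = viability at or below 10% of carrier control in both of two separate runs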;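 also: compound exposure lasted between 18 and 24 h rather than exactly 24 h; 100% = carrier-treated control wells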); conditions: SK-BR-3 viability, CellTiter-Glo luminescence, at 10 µM, stronger effect = lower value
# [4] = HUVEC growth inhibition – cell-based, human, primary screen (AID 575); conditions: HUVEC proliferation, CellTiter-Glo luminescence, 72 h; at 10 µM; stronger effect = lower value;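 also: 100% = median of untreated cell wells with 0.1% DMSO on each plate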
# In short: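 Timing: 72 h treatment at 37 °C; material: HUVEC primary cells; technique: CellTiter-Glo luminescence measuring cellular ATP; controls: vehicle and MePR control wells; measure: percent of median DMSO-control luminescence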
# [5] = growth inhibitors of H69AR lung tumor, primary screen, human, duplicate replicates (AID 580;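 active = viability at or under a set limit in both replicates, limit being median viability minus 3 SD, cut at about 48% in these data, passing the limit was not always enough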;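 also: 100% = mean luminescence of untreated wells and 0% = no signal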); conditions: H69AR lung tumor cells viability, ATP luminescence, 72 h; at 10 µM; stronger effect = lower value
# [6] = reversal of MRP1-mediated doxorubicin resistance, pilot screen, H69AR cells, doxorubicin co-treatment (AID 601;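 active = viability loss from added drug above about 55%, and viability with drug at most 40%, in both replicates, limit read from the data, passing the limit was not always enough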); conditions: CellTiter-Glo, 72 h, at 10 µM; for differential viability (reversal): stronger effect = higher value
# [7] = 384-well plate pilot, post-Golgi transport modulator project, inhibition of yeast transport mutant growth (AID 636; in the data active = inhibition above about 31%); conditions: absorbance 615 nm, about 18 h, stronger effect = higher value
# [8] = growth suppression of yeast trafficking mutant, preliminary HTS, modulators of trafficking downstream of Golgi apparatus project, 1536-format plate, OD 615 nm (AID 637; in the data active = inhibition above about 30%); conditions: yeast transport mutant growth, absorbance 615 nm, 18 h; stronger effect = higher value
# [9] = H69AR cells + 2 uM doxorubicin, measured here: viability with 2 uM doxorubicin, stronger effect = lower value
# [10] = H69AR cells, compound alone cytotoxicity
# Receptor tyrosine-protein kinase erbB-2 (Homo sapiens), sequence (P04626 whole entry, looked up): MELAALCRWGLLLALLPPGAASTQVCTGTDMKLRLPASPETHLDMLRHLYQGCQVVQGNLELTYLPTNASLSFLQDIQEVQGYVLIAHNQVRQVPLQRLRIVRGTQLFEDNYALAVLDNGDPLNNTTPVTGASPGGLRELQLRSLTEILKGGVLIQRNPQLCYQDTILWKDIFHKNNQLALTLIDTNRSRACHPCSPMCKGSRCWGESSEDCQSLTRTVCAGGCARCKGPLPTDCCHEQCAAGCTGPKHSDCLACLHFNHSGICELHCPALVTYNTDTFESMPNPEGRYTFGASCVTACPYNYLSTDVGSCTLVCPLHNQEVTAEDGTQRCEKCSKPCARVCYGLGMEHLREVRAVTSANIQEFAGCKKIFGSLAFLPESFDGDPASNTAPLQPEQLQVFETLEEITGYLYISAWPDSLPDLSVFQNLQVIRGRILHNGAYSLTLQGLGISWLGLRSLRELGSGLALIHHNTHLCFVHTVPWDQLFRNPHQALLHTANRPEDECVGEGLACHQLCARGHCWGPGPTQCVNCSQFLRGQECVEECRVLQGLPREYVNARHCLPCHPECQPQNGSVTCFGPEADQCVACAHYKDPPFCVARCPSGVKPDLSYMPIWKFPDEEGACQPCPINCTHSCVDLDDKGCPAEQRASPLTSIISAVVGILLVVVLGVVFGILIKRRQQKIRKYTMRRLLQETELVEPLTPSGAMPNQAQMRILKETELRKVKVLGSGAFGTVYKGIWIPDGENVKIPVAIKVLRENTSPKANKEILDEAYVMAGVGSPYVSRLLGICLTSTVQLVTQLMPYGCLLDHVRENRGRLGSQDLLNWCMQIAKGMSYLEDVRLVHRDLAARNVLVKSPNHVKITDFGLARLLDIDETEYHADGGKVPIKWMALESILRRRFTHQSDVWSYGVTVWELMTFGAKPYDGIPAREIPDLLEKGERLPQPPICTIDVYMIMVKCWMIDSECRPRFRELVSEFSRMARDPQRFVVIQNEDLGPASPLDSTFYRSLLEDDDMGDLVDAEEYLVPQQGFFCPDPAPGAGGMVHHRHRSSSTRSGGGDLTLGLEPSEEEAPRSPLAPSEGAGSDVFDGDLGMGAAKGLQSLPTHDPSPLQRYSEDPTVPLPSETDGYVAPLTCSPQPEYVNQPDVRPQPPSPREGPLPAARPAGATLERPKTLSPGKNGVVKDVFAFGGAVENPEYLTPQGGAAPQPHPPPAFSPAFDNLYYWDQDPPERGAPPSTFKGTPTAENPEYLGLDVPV
Structure (SMILES),viability [1],Her2 level [2],viability [3],viability [4],viability [5],differential viability (reversal) ([6]; H69AR cells + 2 uM doxorubicin),"viability [6, 9]","viability [6, 10]",inhibition [7],inhibition [8]
CC(=O)Oc1ccc(CCC(C)OC(C)=O)cc1 (stereo not given),101%,92% (inactive),101% (inactive),93.2% (inactive),99.7% (inactive),2.78% (inactive),96.9%,99.7%,-6.13% (inactive),-1.13% (inactive)
CN(C)c1ccc(CNCCC2(O)CCOC(C)(C)C2)cc1 (stereo not given),89%,86% (inactive),89% (inactive),95.3% (inactive),102% (inactive),7.18% (inactive),95%,102%,-6.08% (inactive),1.64% (inactive)
O=C(C1CC1(c1ccccc1)c1ccccc1)N1CCOCC1 (stereo not given),112%,106% (inactive),112% (inactive),99.3% (inactive),98.8% (inactive),11.4% (inactive),87.3%,98.8%,-5.6% (inactive),1.45% (inactive)
CC(=O)Nc1cc2c(nc1C)nc(C)n2Cc1ccc(Br)cc1,76%,88% (inactive),76% (inactive),90% (inactive),108% (inactive),12.7% (inactive),95.3%,108%,-4.4% (inactive),0.33% (inactive)
COc1ccc(CCNC(=O)COc2ccc(S(=O)(=O)N3CCOCC3)cc2)cc1,98%,87% (inactive),98% (inactive),102% (inactive),95.1% (inactive),6.25% (inactive),88.9%,95.1%,-6.76% (inactive),0% (inactive)
CCC(C)(C(=O)NC1CCCCC1)N(Cc1ccco1)C(=O)c1cnccn1 (stereo not given),82%,98% (inactive),82% (inactive),88.7% (inactive),97.5% (inactive),8.25% (inactive),89.2%,97.5%,-0.78% (inactive),-3.77% (inactive)
Cn1c(=O)c2ncn(CC(=O)NCCOc3ccc(C(C)(C)C)cc3)c2n(C)c1=O,96.5%,110% (inactive),96.5% (inactive),100% (inactive),76.2% (inactive),-17.6% (inactive),93.8%,76.2%,-5.45% (inactive),-6.03% (inactive)
COc1ccc(N2C(N)=C(C#N)C(c3cccnc3)C3=C2CC(C)(C)CC3=O)cc1 (stereo not given),106%,90% (inactive),106% (inactive),79.5% (inactive),20.6% (active),-3% (inactive),23.6%,20.6%,-8.9% (inactive),0.32% (inactive)
COc1cccc(-c2cc(C(=O)N3CCc4ccccc4C3)no2)c1,99.5%,104% (inactive),99.5% (inactive),67.7% (inactive),96.8% (inactive),-5.97% (inactive),103%,96.8%,-8.51% (inactive),-4.59% (inactive)
COCCNC(=O)C(c1ccc(O)cc1)N(Cc1ccco1)C(=O)CCC(=O)Nc1nccs1 (stereo not given),81.5%,104% (inactive),81.5% (inactive),104% (inactive),99.5% (inactive),11.1% (inactive),88.3%,99.5%,-0.81% (inactive),-6.23% (inactive)
CC1(C)OC(=O)C(=CNc2ccccc2)C(=O)O1,98%,94% (inactive),98% (inactive),98.7% (inactive),108% (inactive),10.9% (inactive),97.2%,108%,0.39% (inactive),0.18% (inactive)
Cc1cc(C)c2c(n1)nn1c(C3CC3)cc(C(F)(F)F)nc21,106%,89% (inactive),106% (inactive),90.7% (inactive),92.4% (inactive),-4.02% (inactive),96.4%,92.4%,-5.41% (inactive),2.54% (inactive)
O=C(NCc1nnc(SCC(=O)N2CCCCCC2)o1)c1ccco1,104%,100% (inactive),104% (inactive),101% (inactive),111% (inactive),18.3% (inactive),92.8%,111%,-4.27% (inactive),-0.48% (inactive)
COc1ccc2c(c1)Sc1ccccc1N2CCN(C)C,88.5%,86.5% (inactive),88.5% (inactive),59.1% (inactive),68.8% (inactive),-3.43% (inactive),72.3%,68.8%,-5.39% (inactive),-6.29% (inactive)
